From ChEMBL document CHEMBL1135330, “Synthesis and evaluation of 4-hydroxyphenylacetic acid amides and 4-hydroxycinnamamides as antioxidants” (Bioorg Med Chem Lett, 2002)

Species on record: Rattus norvegicus
Experiment: Compound was evaluated for its inhibitory concentration against X/XO- induced oxidative neuronal damage in primary cultured rat cortical cells
Format: functional, cell-based
Method in brief: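 Primary rat cortical cultures at 12–14 days in vitro were washed with HBSS and exposed for 10 min to xanthine (0.5 mM)/xanthine oxidase (10 mU/mL), with compound at various concentrations present during the insult. They were then washed and kept in MEM plus 21 mM glucose at 37 °C, 5% CO2.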

Structure (SMILES)	IC50 [µM]
Cc1ccc(CCCNC(=O)Cc2ccc(O)c(O)c2)cc1C	3.3
Cc1ccc(CCCNC(=O)/C=C/c2ccc(O)c(O)c2)cc1C	2.54
Cc1ccc(CCCNC(=O)Cc2cc(O)c(O)c(O)c2)cc1C	34.8
Cc1c(C)c2c(c(C)c1O)CCC(C)(C(=O)O)O2 (stereo unspecified) [TROLOX]	202

Species on record: Rattus norvegicus
Experiment: Neuroprotective action was estimated in terms of its inhibitory concentration against superoxide and hydroxyl radicals measured by the leakage of cytoplasmic enzyme lactate dehydrogenase (LDH); found highly potent
Format: functional

Structure (SMILES)	IC50 [µM]
Cc1ccc(CCCNC(=O)Cc2ccc(O)c(O)c2)cc1C	2.4

Species on record: Rattus norvegicus
Experiment: Compound was evaluated for its inhibitory concentration against hydrogen peroxide- induced oxidative neuronal damage in primary cultured rat cortical cells
Format: functional, cell-based
Method in brief: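 Cortical cultures from rat, 12–14 days in vitro, were HBSS-washed and exposed to H2O2 for 5 min, with compound at various concentrations present during the exposure. Cultures were then washed and kept in MEM plus 21 mM glucose at 37 °C, 95% air/5% CO2.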

Structure (SMILES)	IC50 [µM]
Cc1ccc(CCCNC(=O)Cc2ccc(O)c(O)c2)cc1C	6.03
Cc1ccc(CCCNC(=O)/C=C/c2ccc(O)c(O)c2)cc1C	5.91
Cc1ccc(CCCNC(=O)Cc2cc(O)c(O)c(O)c2)cc1C	35
Cc1c(C)c2c(c(C)c1O)CCC(C)(C(=O)O)O2 (stereo unspecified) [TROLOX]	330

Species on record: Rattus norvegicus
Experiment: Neuroprotective action was estimated in terms of its inhibitory concentration against superoxide and hydroxyl radicals measured by the leakage of cytoplasmic enzyme lactate dehydrogenase (LDH).
Format: functional

Structure (SMILES)	IC50 [µM]
Cc1ccc(CCCNC(=O)Cc2ccc(O)c(O)c2)cc1C	2.4

Species on record: Rattus norvegicus
Experiment: Compound was tested for its DPPH radical scavenging activity in rat brain homogenates
Format: functional

Structure (SMILES)	IC50 [µM]
Cc1ccc(CCCNC(=O)Cc2ccc(O)c(O)c2)cc1C	31
Cc1ccc(CCCNC(=O)/C=C/c2ccc(O)c(O)c2)cc1C	34.3
CCCCOc1cc(CC(=O)NCCCc2ccc(C)c(C)c2)ccc1O	162
COc1cc(CC(=O)NCCCc2ccc(C)c(C)c2)ccc1O	179
COc1cc(CC(=O)NCCCc2ccc(C)c(C)c2)cc(OC)c1O	50.1
Cc1ccc(CCCNC(=O)Cc2ccc(O)c(Oc3ccccc3)c2)cc1C	> 300
Cc1ccc(CCCNC(=O)Cc2ccc(O)c(OC(C)C)c2)cc1C	> 300
COc1cc(/C=C/C(=O)NCCCc2ccc(C)c(C)c2)cc(OC)c1O	89.1
Cc1ccc(CCCNC(=O)Cc2cc(O)c(O)c(O)c2)cc1C	21.3
CCOc1cc(CC(=O)NCCCc2ccc(C)c(C)c2)ccc1O	182
COc1cc(/C=C/C(=O)NCCCc2ccc(C)c(C)c2)ccc1O	82.2

Species on record: Rattus norvegicus
Experiment: Compound was evaluated for its inhibitory concentration against [Fe2+]/AA- induced oxidative neuronal damage in primary cultured rat cortical cells
Format: functional, cell-based
Method in brief: (§1)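 Primary rat cortical cultures at 12–14 days in vitro were HBSS-washed and exposed for 2 h to Fe2+ (100 μM)/ascorbic acid (25 μM), with compound at various concentrations present during the insult. Cultures were then washed and held in MEM plus 21 mM glucose at 37 °C, 5% CO2.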

Structure (SMILES)	IC50 [µM]
Cc1ccc(CCCNC(=O)Cc2ccc(O)c(O)c2)cc1C	2.4
Cc1ccc(CCCNC(=O)/C=C/c2ccc(O)c(O)c2)cc1C	23.7
Cc1ccc(CCCNC(=O)Cc2cc(O)c(O)c(O)c2)cc1C	26.8
Cc1c(C)c2c(c(C)c1O)CCC(C)(C(=O)O)O2 (stereo unspecified) [TROLOX]	431

Species on record: Rattus norvegicus
Experiment: Neuroprotective action was estimated in terms of its inhibitory concentration against [Fe2+]/AA- induced toxicity
Format: functional
Method in brief: as §1

Structure (SMILES)	IC50 [µM]
CCCCOc1cc(CC(=O)NCCCc2ccc(C)c(C)c2)ccc1O	4.2
Cc1ccc(CCCNC(=O)Cc2ccc(O)c(OC(C)C)c2)cc1C	34.2
COc1cc(/C=C/C(=O)NCCCc2ccc(C)c(C)c2)cc(OC)c1O	5.4

Species on record: Rattus norvegicus
Experiment: Compound was tested for its inhibitory concentration against formation of lipid peroxides in rat brain homogenates by thiobarbituric acid reactive substances (TBARS) assay according to the method of Stocks.
Format: functional
Method in brief: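 Lipid peroxidation was run on rat brain homogenate (pH 7.4) supernatant after 1000 × g for 10 min. It was started with 0.02 mM FeCl2 and 0.25 mM ascorbic acid for 30 min at 37 °C and stopped with perchloric acid. After re-centrifugation, the supernatant was reacted with 0.5% TBA at 80 °C for 1 h, cooled, and read at 532 nm.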

Structure (SMILES)	IC50 [µM]
Cc1ccc(CCCNC(=O)Cc2ccc(O)c(O)c2)cc1C	2.6
Cc1ccc(CCCNC(=O)/C=C/c2ccc(O)c(O)c2)cc1C	1.11
CCCCOc1cc(CC(=O)NCCCc2ccc(C)c(C)c2)ccc1O	9.28
COc1cc(CC(=O)NCCCc2ccc(C)c(C)c2)ccc1O	25.9
Cc1c(C)c2c(c(C)c1O)CC[C@@](C)(CCC[C@H](C)CCC[C@H](C)CCCC(C)C)O2 [ALPHA-TOCOPHEROL]	4.68
COc1cc(CC(=O)NCCCc2ccc(C)c(C)c2)cc(OC)c1O	11.8
Cc1ccc(CCCNC(=O)Cc2ccc(O)c(Oc3ccccc3)c2)cc1C	32
Cc1cc(C(C)(C)C)c(O)c(C(C)(C)C)c1 [BUTYLATED HYDROXYTOLUENE]	4.03
Cc1ccc(CCCNC(=O)Cc2ccc(O)c(OC(C)C)c2)cc1C	19.4
COc1cc(/C=C/C(=O)NCCCc2ccc(C)c(C)c2)cc(OC)c1O	3.41
Cc1ccc(CCCNC(=O)Cc2cc(O)c(O)c(O)c2)cc1C	1.81
CCOc1cc(CC(=O)NCCCc2ccc(C)c(C)c2)ccc1O	24
COc1cc(/C=C/C(=O)NCCCc2ccc(C)c(C)c2)ccc1O	9.94
